{"source": "ChEMBL document CHEMBL1123921", "about": "“Quinolonecarboxylic acids. 2. Synthesis and antibacterial evaluation of 7-oxo-2,3-dihydro-7H-pyrido[1,2,3-de][1,4]benzothiazine-6-carboxylic acids” (J Med Chem, 1987)", "key": {"in vivo [1]": {"test": "in vivo", "conditions": "heart, po, 50 mg/kg"}, "[2]": {"test": "Time taken for peak plasma concentration at a dose of 100 mg/kg, os route in rat suspended in carboxymethyl cellulose (CMC)", "type": "ADME, organism-based", "parameters": "dose 100 mg/kg", "conditions": "po", "procedure,_shortened": "(§1)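 Fasted male Wistar rats (180–230 g) dosed orally, suspended in carboxymethyl cellulose. Plasma and urine assayed by HPLC: sample plus internal standard and citrate buffer (0.1 M, pH 6.2), extracted into CHCl₃, dried, redissolved in MeOH. Separation on C-18 with 0.1% AcOH/MeOH gradient, UV detection at 245 nm.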"}, "[3]": {"test": "Urinary excretion for the compound was evaluated as percent dose excreted at 20 mg/kg oral dosage in dog (beagle);Range is between (8-10).", "type": "ADME, organism-based, Canis lupus familiaris", "parameters": "dose 20 mg/kg, route oral", "conditions": "urine", "procedure,_shortened": "(§2)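 Four male beagle dogs or two Macaca fascicularis monkeys dosed orally, suspended in carboxymethyl cellulose. Venous blood collected into heparinized tubes and plasma separated by low-speed centrifugation. Urine gathered in metabolic cages. Unchanged drug measured by C-18 HPLC (extraction, UV 245 nm).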"}, "Escherichia coli": {"tested_on": "Escherichia coli", "test": "In vitro antibacterial activity against clinical isolates of Escherichia coli 15 (gram negative) by agar dilution assay.", "type": "functional", "procedure,_shortened": "(§3)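 Agar dilution on Isosensitest agar; compound incorporated by twofold serial dilution. Overnight broth cultures delivered by multipoint inoculator at 10⁵ CFU per point. Plates read after 18 h at 37 °C. MIC taken as the lowest concentration giving complete growth inhibition.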"}, "[4]": {"test": "Total clearance was determined in rat at 25 mg/kg intraperitoneal dosage", "type": "ADME, organism-based", "parameters": "dose 25 mg/kg, route intraperitoneal", "conditions": "in vivo, ip, read-out: Clearance (converted)", "procedure,_shortened": "(§4)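 Fasted male Wistar rats (180–230 g) given the drug ip in carboxymethyl cellulose. Plasma and urine extracted with CHCl₃ from citrate buffer pH 6.2 with internal standard. Analysis by reverse-phase C-18 HPLC, 0.1% AcOH/MeOH gradient, 245 nm UV. Urinary clearance and total clearance derived as pharmacokinetic parameters.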"}, "[5]": {"test": "Half life period was determined for the compound at 20 mg/kg concentration, oral route in monkey (Macaca fascicularis)", "type": "ADME, organism-based", "parameters": "dose 20 mg/kg, route oral", "conditions": "cynomolgus monkey, in vivo", "procedure,_shortened": "as §2"}, "[6]": {"test": "Half life period was determined for the compound at 50 mg/kg concentration, os route", "conditions": "in vivo, po"}, "Staphylococcus aureus": {"tested_on": "Staphylococcus aureus", "test": "In vitro antibacterial activity against clinical isolates of Staphylococcus aureus 18773 (gram-positive) by agar dilution assay.", "type": "functional", "procedure,_shortened": "as §3"}, "[7]": {"test": "Total clearance was determined in rat at 10 mg/kg intraperitoneal dosage", "type": "ADME, organism-based", "parameters": "dose 10 mg/kg, route intraperitoneal", "conditions": "in vivo, ip, read-out: Clearance (converted)", "procedure,_shortened": "as §4"}, "[8]": {"test": "Peak plasma concentration at a dose of 100 mg/kg, oral route in human", "type": "ADME, organism-based", "parameters": "dose 100 mg/kg, route oral", "conditions": "read-out: Activity", "procedure,_shortened": "(§5)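 Four healthy volunteers of both sexes took oral capsules (100 mg units) at three dose levels. Venous blood drawn into heparinized tubes and plasma obtained by low-speed centrifugation. Urine collected. Unchanged drug in plasma and urine determined by C-18 HPLC after CHCl₃ extraction, with UV detection at 245 nm.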"}, "[9]": {"test": "Time taken for peak plasma concentration at a dose of 20 mg/kg, oral route in dog(beagle) suspended in carboxymethyl cellulose (CMC)", "type": "ADME, organism-based, Canis lupus familiaris", "parameters": "dose 20 mg/kg, route oral", "procedure,_shortened": "as §2"}, "Klebsiella pneumoniae": {"tested_on": "Klebsiella pneumoniae", "test": "In vitro antibacterial activity against clinical isolates of Klebsiella pneumoniae-4 (gram negative) by agar dilution assay.", "type": "functional", "procedure,_shortened": "as §3"}, "in vivo [10]": {"test": "in vivo", "conditions": "ip, 25 mg/kg"}, "[11]": {"test": "Ratio of tissue (heart) levels to plasma levels after 15 hr of treatment", "type": "ADME", "procedure,_shortened": "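Male Wistar rats received 50 mg/kg po and were killed at 1 and 15 h. Tissue homogenates and plasma extracted with CHCl₃ after adding internal standard and pH 6.2 citrate buffer. Drug quantified by C-18 HPLC with UV at 245 nm. Tissue level divided by plasma level.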"}, "[12]": {"test": "Tissue levels determined 1 hr after peroral dose of 50 mg/kg in liver", "conditions": "po"}, "[13]": {"test": "Urinary excretion for the compound was evaluated as percent dose excreted at 50 mg/kg os dosage", "type": "ADME, organism-based", "parameters": "dose 50 mg/kg", "conditions": "urine, po", "procedure,_shortened": "as §1"}, "[14]": {"test": "Peak plasma concentration at a dose of 400 mg/kg, oral route in human", "type": "ADME, organism-based", "parameters": "dose 400 mg/kg, route oral", "conditions": "read-out: Activity", "procedure,_shortened": "as §5"}, "[15]": {"test": "Time taken for peak plasma concentration at a dose of 200 mg/kg, oral route in human", "type": "ADME, organism-based", "parameters": "dose 200 mg/kg, route oral", "procedure,_shortened": "as §5"}, "[16]": {"test": "Time taken for peak plasma concentration at a dose of 100 mg/kg, oral route in human", "type": "ADME, organism-based", "parameters": "dose 100 mg/kg, route oral", "procedure,_shortened": "as §5"}, "[17]": {"test": "Tissue levels determined 1 hr after peroral dose of 50 mg/kg in heart", "conditions": "po"}, "[18]": {"test": "Ratio of urinary excretion after os administration to ip administration", "type": "ADME, organism-based, Urine", "conditions": "in vivo", "procedure,_shortened": "(§6)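 Fasted male Wistar rats (180–230 g), drug suspended in carboxymethyl cellulose, given orally or ip. Plasma (heparinized) and urine from metabolic cages were sampled at various times. The unchanged drug was measured by HPLC after CHCl3 extraction at pH 6.2 with an internal standard, on a C-18 column with an AcOH/MeOH gradient and UV detection at 245 nm. Interassay and intraassay variability was about 10%.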"}, "[19]": {"test": "Ratio of AUC from os administration to AUC from ip administration at a dose of 25 mg/kg", "type": "ADME, organism-based", "parameters": "dose 25 mg/kg, route intraperitoneal", "conditions": "in vivo", "procedure,_shortened": "as §6"}, "[20]": {"test": "Urinary excretion for the compound was evaluated as percent dose excreted at 200 mg/kg oral dosage in human", "type": "ADME, organism-based", "parameters": "dose 200 mg/kg, route oral", "conditions": "urine", "procedure,_shortened": "as §5"}, "[21]": {"test": "Peak plasma concentration at a dose of 200 mg/kg, oral route in human", "type": "ADME, organism-based", "parameters": "dose 200 mg/kg, route oral", "conditions": "read-out: Activity", "procedure,_shortened": "as §5"}, "[22]": {"test": "Half life period was determined for the compound at 10 mg/kg concentration, intraperitoneal route", "conditions": "in vivo, ip"}, "[23]": {"test": "Half life period was determined for the compound at 100 mg/kg concentration, os route", "conditions": "in vivo, po"}, "[24]": {"test": "Urinary excretion for the compound was evaluated as percent dose excreted at 400 mg/kg oral dosage in human", "type": "ADME, organism-based", "parameters": "dose 400 mg/kg, route oral", "conditions": "urine", "procedure,_shortened": "as §5"}}}
{"smiles": "CN1CCN(c2c(F)cc3c(=O)c(C(=O)O)cn4c3c2SCC4)CC1", "note": "[RUFLOXACIN]", "values": [{"measurement": "concentration at 15 h", "setting": "in vivo [1]", "result": 5000, "unit": "ng/mL"}, {"measurement": "Tmax", "setting": "[2]", "result": 1, "unit": "h"}, {"measurement": "dose excreted", "setting": "[3]", "result": 8, "unit": "%"}, {"measurement": "MIC", "setting": "Escherichia coli", "result": 0.78, "unit": "µg/mL"}, {"measurement": "CL/F", "setting": "[4]", "result": 4.18, "unit": "mL/min/kg"}, {"measurement": "half-life", "setting": "[5]", "result": 3000, "unit": "min"}, {"measurement": "half-life", "setting": "[6]", "result": 522, "unit": "min"}, {"measurement": "MIC", "setting": "Staphylococcus aureus", "result": 0.78, "unit": "µg/mL"}, {"measurement": "CL/F", "setting": "[7]", "result": 4.22, "unit": "mL/min/kg"}, {"measurement": "Cmax", "setting": "[8]", "result": 1870, "unit": "ng/mL"}, {"measurement": "Tmax", "setting": "[9]", "result": 4, "unit": "h"}, {"measurement": "MIC", "setting": "Klebsiella pneumoniae", "result": "< 0.39", "unit": "µg/mL"}, {"measurement": "half-life", "setting": "in vivo [10]", "result": 594, "unit": "min"}, {"measurement": "Kp at 15 h", "setting": "[11]", "result": 1.7}, {"measurement": "concentration at 1 h", "setting": "[12]", "result": 80, "unit": "µg/mL"}, {"measurement": "dose excreted", "setting": "[13]", "result": 16.7, "unit": "%"}, {"measurement": "Cmax", "setting": "[14]", "result": 2730, "unit": "ng/mL"}, {"measurement": "Tmax", "setting": "[15]", "result": 4, "unit": "h"}, {"measurement": "Tmax", "setting": "[16]", "result": 4, "unit": "h"}, {"measurement": "concentration at 1 h", "setting": "[17]", "result": 31000, "unit": "ng/mL"}, {"measurement": "Ratio", "setting": "[18]", "result": 0.91}, {"measurement": "Ratio", "setting": "[19]", "result": 0.85}, {"measurement": "dose excreted", "setting": "[20]", "result": 55, "unit": "%"}, {"measurement": "Cmax", "setting": "[21]", "result": 1920, "unit": "ng/mL"}, {"measurement": "half-life", "setting": "[22]", "result": 594, "unit": "min"}, {"measurement": "half-life", "setting": "[23]", "result": 522, "unit": "min"}, {"measurement": "dose excreted", "setting": "[24]", "result": 33, "unit": "%"}]}
